For one experiment, the system named is K562. The experiment can be described thus: Cytotoxicity against human K562 cells assessed as cell viability after 6 days by MTT assay. Format: functional, cell-based. (In general: Tetrazolium assays rely on reduction of a dye to a coloured formazan, in cell work by metabolically active cells.)
The next experiment deals with A549. The experiment in a line: Cytotoxicity against human A549 cells assessed as cell viability after 6 days by MTT assay. It is filed as functional, cell-based.
A further experiment relates to HL-60. The experiment can be described thus: Cytotoxicity against human HL60 cells assessed as cell viability after 6 days by MTT assay. It is filed as functional, cell-based.
The next experiment relates to Vibrio parahaemolyticus. The experiment in a line: Antibacterial activity against Vibrio parahaemolyticus ATCC 17802 assessed as growth inhibition after 18 hrs by broth dilution method. Format: functional. The conditions noted are these: ATCC 17802, 18 h. The method, boiled down:
(§1)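 Conventional broth dilution assay, run across a panel of nine bacterial strains (Gram-positive and Vibrio species included), with ciprofloxacin as the positive control.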
(In general: In broth dilution the organism is exposed to a series of concentrations in liquid medium.)

A further experiment has as its system Staphylococcus aureus. The experiment can be described thus: Antibacterial activity against Staphylococcus aureus ATCC 27154 assessed as growth inhibition after 18 hrs by broth dilution method. The conditions noted are these: ATCC 27154, 18 h. It is filed as functional. An outline of the steps: as §1
The test system of a further experiment is Staphylococcus. The experiment can be described thus: Antibacterial activity against Staphylococcus albus ATCC 8799 assessed as growth inhibition after 18 hrs by broth dilution method. The conditions noted are these: ATCC 8799, 18 h. Format: functional. An outline of the steps: as §1
In a further experiment the test system is Bacillus cereus. The experiment in a line: Antibacterial activity against Bacillus cereus ACCC 11077 assessed as growth inhibition after 18 hrs by broth dilution method. The conditions noted are these: ACCC 11077, 18 h.

Molecules are shown by their SMILES. Values after ≈ are worked out from the molar mass of the structure shown. Active and inactive are the calls of the source. The calls are words filed in the database; no cut-off is given here.

As usually defined, the MIC is the least concentration at which growth counts as inhibited.

As to `CC(O)c1coc(=O)c2c(O)cc(O)c(O)c12` (stereo not given), the result with K562, in the experiment with A549 and with HL-60 was inactive. Further, the minimal inhibitory concentration (MIC) in the experiment with Vibrio parahaemolyticus was 6.25 µM (≈ 1.49 µg/mL); with Staphylococcus aureus, 12.5 µM (≈ 2.98 µg/mL); in the experiment with Staphylococcus it was above 25 µM; in the experiment on Bacillus cereus it was 6.25 µM (≈ 1.49 µg/mL).

As to `CC(=O)CCC[C@@H]1Cc2cccc(O)c2C(=O)O1` [ASPERGILLUMARIN A], the outcome with K562, in the experiment on A549 and in the experiment on HL-60 was inactive. Moreover, the minimal inhibitory concentration (MIC) with Vibrio parahaemolyticus was above 25 µM; with Staphylococcus aureus it was above 25 µM; with Staphylococcus, 12.5 µM (≈ 3.1 µg/mL); with Bacillus cereus, above 25 µM.

As for `C[C@H](O)CCC[C@@H]1Cc2cccc(O)c2C(=O)O1` [ASPERGILLUMARIN B], the result in the experiment on K562, with A549 and in the experiment on HL-60 was inactive. The minimal inhibitory concentration (MIC) with Vibrio parahaemolyticus is above 25 µM; with Staphylococcus aureus it was above 25 µM; in the experiment with Staphylococcus it was 12.5 µM (≈ 3.13 µg/mL); in the experiment on Bacillus cereus, above 25 µM.

Regarding `O=C(O)c1cn(C2CC2)c2cc(N3CCNCC3)c(F)cc2c1=O` [CIPROFLOXACIN], the MIC stood at 0.16 µM (≈ 0.053 µg/mL) with Vibrio parahaemolyticus, 0.16 µM (≈ 0.053 µg/mL) with Staphylococcus aureus, 0.312 µM (≈ 0.103 µg/mL) with Staphylococcus and 0.625 µM (≈ 0.207 µg/mL) in the experiment on Bacillus cereus.

In the case of `COc1cc(O)cc2c(CO)c(C)oc12` [PENICIFURAN A], the outcome in the experiment with K562, in the experiment on A549 and in the experiment with HL-60 was inactive. For the same compound, the MIC in the experiment on Vibrio parahaemolyticus worked out at 25 µM (≈ 5.21 µg/mL); in the experiment with Staphylococcus aureus it was 25 µM (≈ 5.21 µg/mL); with Staphylococcus, 3.13 µM (≈ 0.652 µg/mL); in the experiment on Bacillus cereus, 12.5 µM (≈ 2.6 µg/mL).

Consider `COc1cc(O)cc2c(COC(C)=O)c(C)oc12` [PENICIFURAN B], for which the result in the experiment on K562, with A549 and in the experiment with HL-60 was inactive. For the same compound, the MIC is above 25 µM in the experiment with Vibrio parahaemolyticus, above 25 µM in the experiment with Staphylococcus aureus, 12.5 µM (≈ 3.13 µg/mL) with Staphylococcus and above 25 µM in the experiment on Bacillus cereus.

For the compound `Cc1oc2c(O)cc(O)cc2c1C=O` [PENICIFURAN C], the result with K562, in the experiment with A549 and with HL-60 was inactive. Besides, the MIC is above 25 µM with Vibrio parahaemolyticus, 12.5 µM (≈ 2.4 µg/mL) in the experiment with Staphylococcus aureus, 25 µM (≈ 4.8 µg/mL) with Staphylococcus and 12.5 µM (≈ 2.4 µg/mL) in the experiment with Bacillus cereus.

In the case of `CC(=O)c1coc2c(O)cc(O)cc12` [PENICIFURAN D], the result in the experiment with K562, with A549 and with HL-60 was inactive. Moreover, the minimal inhibitory concentration (MIC) in the experiment on Vibrio parahaemolyticus is 25 µM (≈ 4.8 µg/mL); with Staphylococcus aureus, above 25 µM; in the experiment on Staphylococcus, 25 µM (≈ 4.8 µg/mL); in the experiment on Bacillus cereus it was 25 µM (≈ 4.8 µg/mL).

Regarding `O=c1oc(CO)c(CO)c2cc(O)cc(O)c12` [PENICIMARIN F], the outcome with K562, with A549 and in the experiment with HL-60 was inactive. In addition, the minimal inhibitory concentration (MIC) is above 25 µM with Vibrio parahaemolyticus, 12.5 µM (≈ 2.98 µg/mL) in the experiment on Staphylococcus aureus, above 25 µM with Staphylococcus and above 25 µM in the experiment with Bacillus cereus.

The values above are taken from ChEMBL document CHEMBL2331158, “Isocoumarin derivatives and benzofurans from a sponge-derived Penicillium sp. fungus” (2013).
